From ChEMBL document CHEMBL1141264, “Cucurbitane-type triterpenoids from the fruits of Momordica charantia and their cancer chemopreventive effects” (J Nat Prod, 2007) come the findings set out here.

Series [1] can be described thus: Scavenging activity against NO generation in NOR1-induced cell culture. It counts as functional. The method, boiled down: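 Cultured-cell screen for scavenging of NO released by the NO donor NOR 1. Activity expressed as inhibitory ratio (IR) against NOR 1 action, with glycyrrhizin and carboxy-PTIO as reference compounds.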
Series [2] can be described thus: Cytotoxicity against human Raji cells assessed as cell viability at 1000 mol ratio/TPA relative to control. It is filed as cell-based. Conditions: read-out: Activity. The method, boiled down:
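Raji cells stimulated with TPA at 32 pmol (20 ng), taken as 100% positive control. Test compound added at mol ratio to TPA of 1000, 500, 100 or 10 (1000:1 = 32 nmol). EBV-EA induction expressed as % of positive control; Raji cell viability recorded as % at the 1000 ratio. IC50 as mol ratio to TPA inhibiting 50% of control.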

In series [3] the test system is Raji. The series is described as follows: Inhibition of TPA-induced Epstein-Barr virus early antigen in Raji cells at 10 mol ratio/TPA relative to control; values are per cent of control. The settings on record: human gammaherpesvirus 4.
For series [4], the system named is Raji. As to the kind of experiment: Inhibition of TPA-induced Epstein-Barr virus early antigen in Raji cells at 500 mol ratio/TPA relative to control; values are per cent of control. Conditions: human gammaherpesvirus 4.
Series [5] concerns Raji. As to the kind of experiment: Inhibition of TPA-induced Epstein-Barr virus early antigen in Raji cells at 100 mol ratio/TPA relative to control; values are per cent of control. The settings on record: human gammaherpesvirus 4.
The subject of series [6] is Raji. The series is described as follows: Inhibition of TPA-induced Epstein-Barr virus early antigen in Raji cells at 1000 mol ratio/TPA relative to control; values are per cent of control. The settings on record: human gammaherpesvirus 4.
The species entered for series [7] is Mus musculus. As to the kind of experiment: Inhibition of DMBA-induced carcinogenesis in mouse assessed as reduction in papilloma bearing mouse after 10 weeks. It counts as functional. Also on record: scale not given: the % may be the effect or the level left. The method, boiled down: (§1)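 Mouse skin two-stage model, DMBA initiation and TPA promotion. Promotion with TPA 1.7 nmol; treated groups received 85 nmol test compound with each TPA application. Read-outs were % of mice bearing papillomas and mean papillomas per mouse, scored at 10 and 20 weeks. Papilloma numbers compared by Student's t-test.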

For series [8], the species on record is Mus musculus. The series is described as follows: Inhibition of DMBA-induced carcinogenesis in mouse assessed as reduction in papilloma bearing mouse after 20 weeks. Set-up: scale not given: the % may be the effect or the level left. It counts as functional. The method, boiled down:
as §1

For series [9], the species on record is Mus musculus. As to the kind of experiment: Inhibition of DMBA-induced carcinogenesis in mouse assessed as number of papillomas per mouse after 10 weeks. It is filed as functional. In short, it runs like this:
as §1

The species named for series [10] is Mus musculus. As to the kind of experiment: Inhibition of DMBA-induced carcinogenesis in mouse assessed as number of papillomas per mouse after 20 weeks. It is filed as functional. In short, it runs like this:
as §1

Series [11] concerns Mus musculus. As to the kind of experiment: Inhibition of peroxynitrite-induced carcinogenesis in po dosed mouse skin assessed as incidence of papilloma bearing mouse after 20 weeks. It counts as functional. Also on record: scale not given: the % may be the effect or the level left. In short, it runs like this:
(§2)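 Mouse back shaved and initiated topically with peroxynitrite (PN) 390 nmol in 1 mM NaOH (0.1 mL). Test compound given orally at 0.0025% in drinking water from 1 week before to 1 week after initiation. From 1 week after initiation, TPA (1 μg, 1.7 nmol) in acetone applied twice weekly. 15 mice per group. Papilloma incidence and papillomas per mouse recorded weekly for 20 weeks; papillomas counted once about 1 mm × 1 mm. Student's t-test used.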

Series [12] has as its system Mus musculus. As to the kind of experiment: Inhibition of peroxynitrite-induced carcinogenesis in po dosed mouse skin assessed as reduction in papilloma bearing animals after 20 weeks. It is filed as functional. In short, it runs like this: as §2

On to `CC1(C)N([O])C(c2ccc(C(=O)O)cc2)=[N+]([O-])C1(C)C`, for which the inhibitory ratio (IR) against NOR 1 action in series [1] stood at 8.

As to `CC1(C)[C@@H](O[C@H]2O[C@H](C(=O)O)[C@@H](O)[C@H](O)[C@H]2O[C@@H]2O[C@H](C(=O)O)[C@@H](O)[C@H](O)[C@H]2O)CC[C@]2(C)[C@H]3C(=O)C=C4[C@@H]5C[C@@](C)(C(=O)O)CC[C@]5(C)CC[C@@]4(C)[C@]3(C)CC[C@@H]12` [GLYCYRRHIZIN], the inhibitory ratio (IR) against NOR 1 action in series [1] came out at 2.2. The viability at 1000 mol ratio/TPA in series [2] was over 80%. Moreover, the level, % of control was 100% in the series with Raji [3], 63.3% with Raji [4], 83.3% in the series on Raji [5] and 27.4% with Raji [6].

Take `COC1O[C@]23C=C[C@@H]4[C@@]1(CC[C@]1(C)[C@@H]([C@H](C)C/C=C/C(C)(C)OC)CC[C@@]41C)[C@@H]2CC[C@H](O[C@@H]1O[C@H](CO)[C@@H](O)[C@H](O)[C@H]1O)C3(C)C` (some centres not stated) [GOYAGLYCOSIDE C]: in [2], the viability at 1000 mol ratio/TPA was found to be 70%. Further, the level, % of control amounted to 100% with Raji [3], 33.7% in the series on Raji [4], 80% in the series on Raji [5] and 13.5% in the series with Raji [6].

Turning to `COC1O[C@]23C=C[C@@H]4[C@@]1(CC[C@]1(C)[C@@H]([C@H](C)C/C=C/C(C)(C)O)CC[C@@]41C)[C@@H]2CC[C@H](O)C3(C)C` (some centres not stated), the inhibitory ratio (IR) against NOR 1 action in series [1] came to 1.9. For the same compound, the viability at 1000 mol ratio/TPA in series [2] was determined as 70%. The level, % of control in the series on Raji [3] amounted to 94.5%; with Raji [4], 27.6%; with Raji [5], 72.5%; with Raji [6] it was 0%.

For `CO[C@@H]1O[C@]23C=C[C@@H]4[C@@]1(CC[C@]1(C)[C@@H]([C@H](C)C[C@H](C=C(C)C)OC)CC[C@@]41C)[C@@H]2CC[C@H](O[C@@H]1O[C@H](CO)[C@@H](O)[C@@H](O)[C@H]1O)C3(C)C` [CHARANTOSIDE II], the viability at 1000 mol ratio/TPA in series [2] came out at 70%. The level, % of control in the series with Raji [3] is 100%; in the series with Raji [4], 35%; in the series on Raji [5], 82.1%; with Raji [6] it was 12.3%.

As for `C=C(C)/C=C/C[C@@H](C)[C@H]1CC[C@@]2(C)[C@@H]3[C@@H](OC)C=C4[C@@H](CC[C@H](O)C4(C)C)[C@]3(C=O)CC[C@]12C`, the inhibitory ratio (IR) against NOR 1 action in series [1] stood at 1.6. Further, the viability at 1000 mol ratio/TPA in series [2] stood at 70%. Moreover, the level, % of control in the series on Raji [3] was 95.3%; in the series with Raji [4] it was 22.5%; in the series with Raji [5] it was 75.4%; in the series on Raji [6] it was 0%.

For the compound `C=C(C)/C=C/C[C@@H](C)[C@H]1CC[C@@]2(C)[C@@H]3C=C[C@@]45OC[C@]3(CC[C@]12C)[C@@H]4CC[C@H](O[C@@H]1O[C@H](CO)[C@@H](O)[C@H](O)[C@H]1O)C5(C)C` [CHARANTOSIDE III], in [2], the viability at 1000 mol ratio/TPA stood at 70%. In addition, the level, % of control was 100% in the series with Raji [3], 36% in the series with Raji [4], 82.1% in the series with Raji [5] and 12.9% in the series on Raji [6].

For the compound `CO[C@H](C=C(C)C)C[C@@H](C)[C@H]1CC[C@@]2(C)[C@@H]3[C@@H](OC)C=C4[C@@H](CC[C@H](O[C@@H]5O[C@H](CO)[C@@H](O)[C@H](O)[C@H]5O)C4(C)C)[C@]3(C)CC[C@]12C` [KARAVILOSIDE I], the viability at 1000 mol ratio/TPA in [2] was 70%. Further, the level, % of control with Raji [3] was 100%; with Raji [4], 39.2%; with Raji [5], 83.7%; with Raji [6], 16.1%.

On to `CO[C@@H](C=C(C)C)C[C@@H](C)[C@H]1CC[C@@]2(C)[C@@H]3C=C[C@@]45OC[C@]3(CC[C@]12C)[C@@H]4CC[C@H](O[C@@H]1O[C@H](CO)[C@@H](O)[C@H](O)[C@H]1O)C5(C)C` [CHARANTOSIDE V], for which, in [2], the viability at 1000 mol ratio/TPA stood at 70%. In addition, the level, % of control came out at 100% in the series on Raji [3], 30.6% in the series on Raji [4], 77% in the series on Raji [5] and 10.5% with Raji [6].

With `CO[C@@H]1O[C@]23C=C[C@@H]4[C@@]1(CC[C@]1(C)[C@@H]([C@H](C)C/C=C/C(C)(C)OC)CC[C@@]41C)[C@@H]2CC[C@H](O)C3(C)C`, the inhibitory ratio (IR) against NOR 1 action in [1] is 1.9. Also, in series [2], the viability at 1000 mol ratio/TPA turned out to be 70%. The Activity in the series filed under Mus musculus [7] came to 33%; in the series filed under Mus musculus [8] it was 80%; in the series filed under Mus musculus [9] it was 2.1; in the series filed under Mus musculus [10], 3.9; with Mus musculus [11] it was 80%; in the series on Mus musculus [12] it was 4.5. Moreover, the level, % of control with Raji [3] was found to be 83.9%; with Raji [4], 19%; in the series on Raji [5], 42.4%; in the series on Raji [6], 0%.

Take `CO[C@H]1C=C2[C@@H](CC[C@H](O)C2(C)C)[C@]2(C=O)CC[C@]3(C)[C@@H]([C@H](C)C/C=C/C(C)(C)OC)CC[C@@]3(C)[C@H]12`: in [1], the inhibitory ratio (IR) against NOR 1 action was found to be 1.5. The viability at 1000 mol ratio/TPA in series [2] amounted to 70%. Moreover, the level, % of control in the series on Raji [3] was 97.3%; with Raji [4], 33.7%; in the series on Raji [5], 77.5%; in the series with Raji [6] it was 0%.

`C=C(C)/C=C/C[C@@H](C)[C@H]1CC[C@@]2(C)[C@@H]3C=C[C@@]45O[C@@H](OC)[C@]3(CC[C@]12C)[C@@H]4CC[C@H](O)C5(C)C`: the inhibitory ratio (IR) against NOR 1 action in series [1] was determined as 2. Moreover, the viability at 1000 mol ratio/TPA in series [2] was 70%. In addition, the Activity is listed as 33% in the series filed under Mus musculus [7], 80% in the series filed under Mus musculus [8], 1.7 in the series filed under Mus musculus [9] and 4 in the series listed under Mus musculus [10]. Besides, the level, % of control worked out at 82.7% with Raji [3], 18.5% in the series with Raji [4], 60.2% in the series with Raji [5] and 0% in the series with Raji [6].

With `COC1O[C@]23C=C[C@@H]4[C@@]1(CC[C@]1(C)[C@@H]([C@H](C)C/C=C/C(C)(C)OC)CC[C@@]41C)[C@@H]2CC[C@H](O[C@@H]1O[C@H](CO)[C@@H](O)[C@@H](O)[C@H]1O)C3(C)C` (some centres not stated) [GOYAGLYCOSIDE D], in series [2], the viability at 1000 mol ratio/TPA came out at 70%. Besides, the level, % of control in the series with Raji [3] stood at 100%; in the series with Raji [4], 34.2%; in the series on Raji [5], 80.3%; in the series on Raji [6], 11.2%.
